Experimental data collected from several papers.
Compare with care: the assays were run in different laboratories.
Organism: Severe acute respiratory syndrome coronavirus 2

Compound	test	test system	conditions	quantity	value
O=C(/C=C/c1ccc(O)c(O)c1/C=C/c1ccc(O)c(O)c1)O[C@H](Cc1ccc(O)c(O)c1)C(=O)O	cytopathic effect, inhibitor	Vero C1008	0.7812 µM	inhibition	0%
N#C[C@@]1(c2ccc3c(N)ncnn23)O[C@H](CO)[C@@H](O)[C@H]1O	viral replication, inhibitor, qPCR	Vero C1008	48 h	EC90	770 nM
CCN(CCO)CCCC(C)Nc1ccnc2cc(Cl)ccc12 (stereo not shown)	viral replication, inhibitor	Huh-7		IC50	> 2000 nM
COC(=O)Nc1nc2cc(C3(O)c4ccccc4C(=O)N3c3cc(Cl)ccc3C)ccc2[nH]1 (stereo not shown)	viral replication, inhibitor	Vero C1008	1 µM	inhibition	40.3%
COc1ccc(CCN(C)CCCC(C#N)(c2ccc(OC)c(OC)c2)C(C)C)cc1OC (stereo not shown)	viral replication, inhibitor	Huh-7		IC50	534 nM
CCC(CC)COC(=O)[C@H](C)N[P@](=O)(OC[C@H]1O[C@@](C#N)(c2ccc3c(N)ncnn23)[C@H](O)[C@@H]1O)Oc1ccccc1	viral replication	Vero	1 µM	inhibition	95.2%
N#Cc1ccc2[nH]cc(CCCCN3CCN(c4ccc5oc(C(=N)Cl)cc5c4)CC3)c2c1	viral replication, inhibitor	Huh-7		IC50	> 2000 nM
CCCCCCCCCCCCCCCCCCOC[C@H](COP(=O)(O)OC[C@H]1O[C@@](C#N)(c2ccc3c(N)ncnn23)[C@H](O)[C@@H]1O)OCc1ccccc1	viral replication, inhibitor, qPCR	Vero C1008		EC50	140 nM
Cn1cnc(Cn2c(=O)[nH]/c(=N\c3cc4cn(C)nc4cc3Cl)n(Cc3cc(F)c(F)cc3F)c2=O)n1	viral replication, inhibitor, qPCR		48 h	EC50	23 nM
Cc1cc2c(cc1C(=O)Oc1ccc(C(=O)O)cc1)C(C)(C)CCC2(C)C	viral replication, inhibitor	Vero C1008	1 µM	inhibition	49.8%
CC(C)[C@H]1CC[C@H](C(=O)N[C@H](Cc2ccccc2)C(=O)O)CC1	viral replication, inhibitor	Huh-7		IC50	> 2000 nM
COc1ccc2c(c1)c(CC(=O)O)c(C)n2C(=O)c1ccc(Cl)cc1	plaque formation	Vero C1008		EC50	~100000 nM
Cn1c(C(=O)Nc2ccc3c(c2)OCCO3)cc2c(=O)n3ccccc3nc21	viral replication	Vero	10 µM	inhibition	91.8%
N[C@@H](Cc1cc(I)c(Oc2cc(I)c(O)c(I)c2)c(I)c1)C(=O)O	plaque formation, inhibitor	Vero C1008		EC50	7000 nM
CCCCCCCCCCCCCCCCCCOCCOP(=O)(O)OC[C@H]1O[C@@](C#N)(c2ccc3c(N)ncnn23)[C@H](O)[C@@H]1O	viral replication, inhibitor, qPCR	Vero C1008	48 h	EC90	330 nM
CN(CCc1ccc(Cl)c(Cl)c1)CCN1CCCC1	viral replication, inhibitor	A549-ACE2		IC50	1480 nM
c1ccc([C@H]2CN3CCSC3=N2)cc1	viral replication, inhibitor	Huh-7		IC50	> 2000 nM
COc1ccc(C[C@@H]2c3cc(Oc4cc(C[C@@H]5c6cc(O)c(OC)cc6CCN5C)ccc4O)c(OC)cc3CCN2C)cc1	cytopathic effect	Vero C1008	12.5 µM	inhibition	0%
Cn1c(C(=O)Nc2ccc(Cl)cc2)cc2c(=O)n3ccccc3nc21	viral replication	Vero	1 nM	inhibition	5.41%
CCCCCCCCCCCCCCCCOCCCOP(=O)(O)OC[C@H]1O[C@@](C#N)(c2ccc3c(N)ncnn23)[C@H](O)[C@@H]1O	viral replication, inhibitor, qPCR	Vero C1008		EC50	630 nM

Compound	test	test system	conditions	quantity	value
OCCN1CCN(CCCN2c3ccccc3C=Cc3ccccc32)CC1	viral replication	Vero C1008		IC50	10000 nM
C=C1[C@H](CO)[C@@H](O)C[C@@H]1n1cnc2c(=O)[nH]c(N)nc21	viral replication, inhibitor	Huh-7		IC50	42 nM
C=C[C@@](C)(/C=C/c1ccc(O)cc1)CCC=C(C)C	cytopathic effect	Vero C1008	3.125 µM	inhibition	0%
Clc1ccc(C(OCCN2CCCCC2)c2ccccc2)cc1 (stereo not shown)	viral replication, inhibitor	A549-ACE2		IC50	1510 nM
CCC(CC)COC(=O)[C@H](C)N[P@](=O)(OC[C@H]1O[C@@](C#N)(c2ccc3c(N)ncnn23)[C@H](O)[C@@H]1O)Oc1ccccc1	viral replication, inhibitor, qPCR	Vero C1008	48 h	EC90	7050 nM
CCCN(CCC)CCc1ccc(OC)c(OCCc2ccccc2)c1	viral replication	Vero C1008		IC50	3890 nM
Cc1ccc(NC(=O)c2cc3c(=O)n4cccc(C)c4nc3n2C)cc1Cl	viral replication	Vero	10 nM	inhibition	25.8%
Cc1cccc(CN2CCN(C(c3ccccc3)c3ccc(Cl)cc3)CC2)c1 (stereo not shown)	viral replication	Vero C1008		IC50	1350 nM
CCCN(CCC)c1cc(C)nc2c(-c3cnc(N(C)C)cc3C)c(C)nn12	viral replication, inhibitor	Vero C1008	1 µM	inhibition	60%
O=C(O[C@@H]1Cc2c(O)cc(O)cc2O[C@@H]1c1cc(O)c(O)c(O)c1)c1cc(O)c(O)c(O)c1	cytopathic effect, inhibitor	Vero C1008	3.125 µM	inhibition	0%
CN(CCCN1c2ccccc2CCc2ccccc21)CC(=O)c1ccc(Cl)cc1	viral replication, inhibitor	A549-ACE2		IC50	7760 nM
O=C(Nc1ccccc1F)c1cc2c(=O)n3ccccc3nc2n1Cc1ccccc1	viral replication	Vero	1 nM	inhibition	12.3%
CC(CN1c2ccccc2Sc2ccccc21)N(C)C (stereo not shown)	viral replication	Vero C1008		IC50	3160 nM
Cc1cccn2c(=O)c3cc(C(=O)Nc4ccc(N(C)C)cc4)n(C)c3nc12	viral replication	Vero	10 nM	inhibition	7.3%
CCOC(=O)c1ncc2[nH]c3cccc(OC(C)C)c3c2c1C	viral replication, inhibitor	Vero C1008	1 µM	inhibition	40.6%
CC(C)=CCc1c(O)ccc(C(=O)/C=C/c2ccc(O)cc2)c1O	cytopathic effect	Vero C1008	6.25 µM	inhibition	0%
CCOC(=O)c1[nH]c2cc(OC)c(OC)cc2c1CCN1CCN(c2ccccc2)CC1	viral replication, inhibitor	Vero C1008	1 µM	inhibition	52.8%
Cc1cc(NC(=O)c2cc3c(=O)n4cccc(C)c4nc3n2C)ccc1Br	viral replication	Vero	1 µM	inhibition	74.7%
OC(CCN1CCCCC1)(c1ccccc1)C1CCCCC1 (stereo not shown)	viral replication	Vero C1008		IC50	8910 nM
CCC(CC)COC(=O)[C@H](C)N[P@](=O)(OC[C@H]1O[C@@](C#N)(c2ccc3c(N)ncnn23)[C@H](O)[C@@H]1O)Oc1ccccc1	viral replication, inhibitor	Vero C1008		EC50	< 100000 nM
